These results are taken from ChEMBL document CHEMBL4152256, “Structure-activity relationship of new antimalarial 1-aryl-3-susbtituted propanol derivatives: Synthesis, preliminary toxicity profiling, parasite life cycle stage studies, target exploration, and targeted delivery” (Eur J Med Chem, 2018).

Active and inactive are the calls of the source. The rule behind the calls is not given here.

Data set [1] can be described thus: Genotoxicity in Salmonella typhimurium TA1535 harboring pSK1002 assessed as survival at 1 mg/ml in presence of Sprague-Dawley rat liver S9 fraction after by SOS/umu assay relative to control. Type of data set: toxicity, organism-based. The note with it: salmonella enterica subsp. enterica serovar typhimurium, read-out: Survival.
Data set [2] in a line: Genotoxicity in Salmonella typhimurium TA1535 harboring pSK1002 assessed as umu gene induction at 1 mg/ml in presence of Sprague-Dawley rat liver S9 fraction after by SOS/umu assay relative to control. The format is toxicity, organism-based. The note with it: salmonella enterica subsp. enterica serovar typhimurium, read-out: FC.
Data set [3] has as its system Plasmodium falciparum. Kind of data set: Binding affinity to Plasmodium falciparum GRP94 nucleotide binding domain at 0.5 mM by SYPRO orange dye based DSF analysis. The method in brief: (§1)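 Recombinant P. falciparum Hsp90 or GRP94 nucleotide-binding domain (0.05–0.2 mg/mL, optimized per protein) in 25 mM HEPES pH 7.5, 250 mM NaCl. Compound final concentration was 0.5 mM, with SYPRO Orange at 1:1000. Samples were heated from 18 to 90 °C at 1 °C/min. Tm was taken as the Boltzmann-fit inflection point. ΔTm = Tm with ligand minus Tm without, and shifts beyond ±1 °C were counted significant.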

The target of data set [4] is T1, HSP90 (Plasmodium falciparum 3D7) (UniProt Q8IL32).
T1 sequence (whole entry): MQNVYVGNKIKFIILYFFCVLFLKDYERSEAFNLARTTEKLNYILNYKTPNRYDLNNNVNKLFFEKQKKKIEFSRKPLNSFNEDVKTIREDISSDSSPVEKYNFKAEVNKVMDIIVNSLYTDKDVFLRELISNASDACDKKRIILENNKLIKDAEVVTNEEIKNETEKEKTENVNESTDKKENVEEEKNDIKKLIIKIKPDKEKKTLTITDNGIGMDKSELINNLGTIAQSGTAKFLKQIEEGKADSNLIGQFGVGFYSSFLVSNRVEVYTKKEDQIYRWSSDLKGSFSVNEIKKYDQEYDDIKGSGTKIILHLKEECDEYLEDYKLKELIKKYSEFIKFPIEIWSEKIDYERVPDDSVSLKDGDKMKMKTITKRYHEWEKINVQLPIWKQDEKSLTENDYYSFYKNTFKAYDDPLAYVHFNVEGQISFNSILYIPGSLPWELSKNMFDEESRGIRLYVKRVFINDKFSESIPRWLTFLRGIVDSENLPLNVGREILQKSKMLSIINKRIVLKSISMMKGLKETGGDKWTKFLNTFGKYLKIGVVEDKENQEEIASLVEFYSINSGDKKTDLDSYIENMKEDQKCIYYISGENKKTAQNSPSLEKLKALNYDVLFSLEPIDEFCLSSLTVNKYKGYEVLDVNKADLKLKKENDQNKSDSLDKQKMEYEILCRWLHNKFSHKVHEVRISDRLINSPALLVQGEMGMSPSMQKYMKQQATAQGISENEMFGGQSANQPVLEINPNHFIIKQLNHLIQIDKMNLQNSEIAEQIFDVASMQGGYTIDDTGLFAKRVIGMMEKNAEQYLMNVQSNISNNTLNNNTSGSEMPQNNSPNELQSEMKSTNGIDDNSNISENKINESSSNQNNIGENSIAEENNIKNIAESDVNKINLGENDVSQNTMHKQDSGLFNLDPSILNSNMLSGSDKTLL
Kind of data set: Binding affinity to Plasmodium falciparum HSP90 nucleotide binding domain by SPR analysis. A digest of the protocol: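 Purified PfHsp90 and PfGRP94 nucleotide-binding domains were amine-coupled to a CM5 chip (3000 and 7000 RU, respectively), with a blank reference surface. Seven compound concentrations (0.4 nM–1 mM) were injected in triplicate at 30 µL/min, 25 °C, in random order. Running buffer: 10 mM HEPES pH 7.4, 150 mM NaCl, 0.005% P20, 1% DMSO, 2 mM MgCl2. Kd came from double-referenced sensorgrams.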
In general terms: In SPR one partner is held on a chip, and binding of the other changes the refractive index at the surface.

The target of data set [5] is T1, HSP90 (Plasmodium falciparum 3D7). Description: Binding affinity to Plasmodium falciparum HSP90 nucleotide binding domain at 0.5 mM by SYPRO orange dye based DSF analysis. A digest of the protocol: as §1
Data set [6] can be described thus: Genotoxicity in Salmonella typhimurium TA1535 harboring pSK1002 assessed as umu gene induction at 0.0005 mg/ml in absence of Sprague-Dawley rat liver S9 fraction after by SOS/umu assay relative to control. The note with it: salmonella enterica subsp. enterica serovar typhimurium, read-out: FC. Type of data set: toxicity, organism-based.
Data set [7] relates to Plasmodium falciparum. Kind of data set: Antiplasmodial activity against Plasmodium falciparum FCR-3 sporozoites infected in human primary hepatocytes treated simultaneously with infection by DAPI staining based HCS analysis. Type of data set: functional, organism-based, FCR-3/Gambia.
The nature of data set [8]: Selectivity index, ratio of CC50 for human HepG2A16 cells to IC50 for GFP-fused Plasmodium berghei sporozoites infected in human HepG2A16 cells. Type of data set: toxicity, cell-based. The note with it: read-out: Ratio CC50/IC50. A digest of the protocol:
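HepG2-A16 cells were grown at 3 × 10^4 per well on collagen and infected with GFP P. berghei sporozoites (5 × 10^3 to 1 × 10^4 per well) from A. stephensi salivary glands. Compounds were added at infection, from 10 µg/mL top plus seven serial dilutions, and refreshed at 3 h and then every 24 h. After 40 h at 37 °C, EEFs were methanol-fixed, anti-Hsp70 immunolabelled and counted by high-content imaging. SI = HepG2 CC50 / liver-stage IC50.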

Data set [9] relates to Plasmodium falciparum. Kind of data set: Antiplasmodial activity against Plasmodium falciparum 3D7 late stage forms infected in human non-washed human RBC containing full drug dosages by [3H]-hypoxanthine incorporation assay. The note with it: 3D7, Erythrocyte. The format is functional, organism-based.
Data set [10] relates to Plasmodium falciparum. Description: Antiplasmodial activity against Plasmodium falciparum 3D7 ring stage forms infected in immunoliposome encapsulated compound pre-loaded human RBC by [3H]-hypoxanthine incorporation assay. The format is functional, organism-based. The note with it: 3D7, Erythrocyte.
Data set [11] concerns Plasmodium falciparum. Kind of data set: Antiplasmodial activity against chloroquine-sensitive Plasmodium falciparum 3D7 late forms infected in human RBC incubated for 15 mins followed by compound removal and further incubation for 48 hrs by [3H]-hypoxanthine incorporation assay. Type of data set: functional, organism-based. The note with it: 3D7, Erythrocyte.
Data set [12] relates to Plasmodium falciparum. Description: Antiplasmodial activity against chloroquine-sensitive Plasmodium falciparum 3D7 ring forms infected in human RBC incubated for 15 mins followed by compound removal and further incubation for 48 hrs by [3H]-hypoxanthine incorporation assay. The note with it: 3D7, Erythrocyte. Type of data set: functional, organism-based.
Data set [13] relates to Plasmodium falciparum. Kind of data set: Ratio of IC50 for antiplasmodial activity against chloroquine-sensitive Plasmodium falciparum 3D7 ring forms infected in human RBC incubated for 15 mins followed by compound removal and further incubation for 48 hrs by [3H]-hypoxanthine incorporation assay to IC50 for antiplasmodial activity against chloroquine-sensitive Plasmodium falciparum 3D7 ring forms infected in human RBC using compound …. Type of data set: functional.

Data set [14] is described as follows: Drug encapsulation in liposomes assessed as encapsulation efficiency in citrate/phosphate buffered measured after buffer exchange with PBS by UV/Vis spectroscopy relative to untreated control. Type of data set: physicochemical. The note with it: artificial membrane. A digest of the protocol: (§2)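 Compound loaded into DSPC:cholesterol:DSPE-PEG2000-Mal:DOPE-Rho (84.5:10:5:0.5) liposomes using a citrate (pH 4.0)/PBS pH gradient. Drug measured by UV/vis after SDS disruption at each step: citrate liposomes, after buffer exchange to PBS (chloroquine added to preformed liposomes here), and after ultracentrifugation. Encapsulation efficiency = % of drug that is encapsulated out of total drug in the sample.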

Data set [15] relates to Plasmodium falciparum. Description: Ratio of IC50 for antiplasmodial activity against Plasmodium falciparum 3D7 late stage forms infected in immunoliposome encapsulated compound pre-loaded human RBC by [3H]-hypoxanthine incorporation assay to IC50 for antiplasmodial activity against Plasmodium falciparum 3D7 late stage forms infected in human non-washed human RBC containing full drug dosages by [3H]-hypoxanthine incorporation assay. The format is functional.

Data set [16] is described as follows: Drug encapsulation in liposomes assessed as encapsulation efficiency in citrate/phosphate buffered measured after ultracentrifugation by UV/Vis spectroscopy relative to untreated control. The format is physicochemical. The note with it: artificial membrane. The method in brief: as §2

Take `COc1ccccc1C1=CCN(CCC(O)c2ccc(F)cc2)CC1` (stereo not drawn): the viability at 1 mg/ml in data set [1] came to 32.2%. The fold induction at 1 mg/ml in data set [2] was determined as 1.

Turning to `COc1ccccc1N1CCN(CCC(O)c2ccc(F)c3ccccc23)CC1` (stereo not drawn), the outcome (in the data set with Plasmodium falciparum [3]; in data set [4]; in data set [5]) was inactive.

Consider `OC(CCN1CCN(c2ccccc2C(F)(F)F)CC1)c1ccc(F)c2ccccc12` (stereo in doubt; 55), for which the viability at 1 mg/ml in data set [1] turned out to be 164%. For the same compound, in [2], the fold induction at 1 mg/ml was 0.4.

For `OC(CCN1CCN(c2ccccc2C(F)(F)F)CC1)c1ccc(F)cc1` (stereo not drawn), the viability at 1 mg/ml in data set [1] is 97%. The fold induction at 1 mg/ml in data set [2] was 0.3.

As for `OC(CCN1CCN(C(c2ccccc2)c2ccccc2)CC1)c1ccc(F)c(F)c1` (stereo not drawn), the fold induction at 0.0005 mg/ml in data set [6] worked out at 0.7.

With `OC(CCN1CCN(C(c2ccccc2)c2ccccc2)CC1)c1ccc(F)c2ccccc12` (stereo not drawn), the result (in the data set with Plasmodium falciparum [3]; in [4]; in data set [5]) was inactive. Moreover, the IC50 (as a rule, the point on the concentration scale where inhibition reaches its midpoint) with Plasmodium falciparum [7] is on record as “Not Active”. Also, in data set [8], the selectivity ratio came out at 3.7.

For `N#Cc1ccc(N2CCC(NCCC(O)c3ccc(F)c4ccccc34)CC2)c(Cl)c1` (stereo not drawn), the result (with Plasmodium falciparum [3]; in [4]; in data set [5]) was inactive. Moreover, the concentration for half-maximal inhibition (IC50) entry with Plasmodium falciparum [7] is reported as “Not Active”. For the same compound, in data set [8], the selectivity ratio was determined as 2.3.

Take `N#Cc1ccc(N2CCC(NCCC(O)c3ccc(F)c4ccccc34)CC2)c(Br)c1` (stereo not drawn): the result (in the data set on Plasmodium falciparum [3]; in [4]; in data set [5]) was inactive.

Turning to `N#Cc1ccc(N2CCC(NCCC(O)c3ccc(F)c4ccccc34)CC2)c(C(F)(F)F)c1` (stereo in doubt; 72), the IC50 in the data set on Plasmodium falciparum [9] was 302 nM; in the data set on Plasmodium falciparum [10] it was 514 nM; with Plasmodium falciparum [11] it was 916 nM; in the data set with Plasmodium falciparum [12] it was 867 nM; in the data set with Plasmodium falciparum [7], “Not Active”. Further, the “Ratio IC50” value is on record as 5.9 in the data set with Plasmodium falciparum [13] and 1.5 in the data set with Plasmodium falciparum [15]. In addition, the Activity in data set [14] came out at 77.2%; in data set [16], 101.4%. Besides, in [8], the selectivity ratio came to 2.3.
